Converted amounts (≈) assume the structure as drawn. The source made the active and inactive calls. The rule behind the calls is not given here.
Assays:
[1] = target: T1, Alpha-1A adrenergic receptor (Homo sapiens, UniProt P35348); assay: Intrinsic activity at recombinant human alpha1A adrenergic receptor expressed in HEK293 cells assessed as intercellular Ca mobilization by Fura-2AM dye-based fluorescence assay relative to norepinephrine; type: cell-based; settings: read-out: Intrinsic activity
T1 sequence (P35348 whole entry): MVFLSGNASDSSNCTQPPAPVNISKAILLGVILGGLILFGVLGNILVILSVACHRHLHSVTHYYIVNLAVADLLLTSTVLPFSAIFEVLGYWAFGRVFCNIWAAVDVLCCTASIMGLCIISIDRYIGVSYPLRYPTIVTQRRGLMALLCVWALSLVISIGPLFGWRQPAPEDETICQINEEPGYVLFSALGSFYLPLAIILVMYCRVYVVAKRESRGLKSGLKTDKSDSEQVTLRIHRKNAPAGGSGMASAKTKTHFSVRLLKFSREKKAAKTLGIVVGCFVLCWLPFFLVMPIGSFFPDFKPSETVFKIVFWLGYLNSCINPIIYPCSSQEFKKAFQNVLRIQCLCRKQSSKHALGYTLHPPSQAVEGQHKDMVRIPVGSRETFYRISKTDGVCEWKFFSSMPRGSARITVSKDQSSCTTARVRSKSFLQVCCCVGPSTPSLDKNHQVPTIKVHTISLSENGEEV

Homo sapiens = species: Homo sapiens; assay: Selectivity ratio of EC50 for recombinant human alpha1A adrenergic receptor to EC50 for recombinant human beta3 adrenergic receptor
[2] = Intrinsic clearance in Sprague-Dawley rat liver microsomes at 0.5 uM in presence of NADPH by LC-MS/MS analysis; type: ADME, microsome
Method in brief: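 Pooled male Sprague-Dawley rat liver microsomes (0.5 mg/mL final) in 100 mM Tris-HCl pH 7.4 with NADPH-regenerating mix plus UDP-GA, test compound 0.5 µM, 20 min at 37 °C. Acetonitrile stop, LC-MS/MS. CLint,u is scaled with 44.8 mg protein/g liver and 40.0 g liver/kg, and corrected by fu from ultracentrifugation (160,000g, 16 h, 37 °C).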

[3] = Intrinsic clearance in human liver microsomes at 1 uM in presence of NADPH by LC-MS/MS analysis; type: ADME, microsome
Method in brief: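 Pooled mixed-gender human liver microsomes (0.5 mg/mL) in 100 mM potassium phosphate pH 7.4 with NADPH-regenerating mix plus UDP-GA, test compound 1 µM, 15 min at 37 °C. Acetonitrile stop, LC-MS/MS. k from the remaining fraction. CLint,u is scaled with 48.8 mg protein/g liver and 25.7 g liver/kg, and corrected by fu from equilibrium dialysis (1 µM, 0.5 mg/mL, 6 h, 37 °C).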

[4] = Cmax in Sprague-Dawley rat at 5 mg/kg, po by LC-MS/MS analysis; type: ADME, organism-based; design: dose 5 mg/kg, route oral; settings: in vivo
Method in brief: (§1)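 Male Sprague-Dawley rats (n = 2 or 3) dosed orally at 5 mg/kg in saline or water (5 mL/kg). Blood taken from the subclavian vein at 0.5, 1, 2, 4, 6 and 8 h; plasma separated by centrifugation, stored at -20 °C, and drug levels measured by LC-MS/MS. Values are mean ± SD (n = 3) or the average of two experiments.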

[5] = Half life in Sprague-Dawley rat at 5 mg/kg, po by LC-MS/MS analysis; type: ADME, organism-based; settings: in vivo; method in brief: as §1
[6] = target: T2, Beta-2 adrenergic receptor (Homo sapiens, UniProt P07550); assay: Intrinsic activity at recombinant human beta2 adrenergic receptor assessed as accumulation of cyclic AMP after 30 mins relative to isoproterenol
T2 sequence (P07550 whole entry): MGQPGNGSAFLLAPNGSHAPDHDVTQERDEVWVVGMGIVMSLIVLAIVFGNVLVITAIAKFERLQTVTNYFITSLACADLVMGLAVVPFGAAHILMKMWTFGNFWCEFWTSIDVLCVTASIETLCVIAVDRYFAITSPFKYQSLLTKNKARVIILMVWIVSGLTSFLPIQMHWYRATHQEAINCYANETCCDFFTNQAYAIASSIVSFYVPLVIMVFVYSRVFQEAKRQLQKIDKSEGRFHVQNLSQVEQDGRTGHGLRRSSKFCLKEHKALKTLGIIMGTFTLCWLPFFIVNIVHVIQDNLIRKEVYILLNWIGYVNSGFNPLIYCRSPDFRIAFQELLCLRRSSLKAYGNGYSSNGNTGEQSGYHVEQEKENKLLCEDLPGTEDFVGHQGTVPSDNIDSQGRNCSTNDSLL

[7] = target: T3, Beta-1 adrenergic receptor (Homo sapiens, UniProt P08588); assay: Intrinsic activity at recombinant human beta1 adrenergic receptor assessed as accumulation of cyclic AMP after 30 mins relative to isoproterenol; settings: 0.5 h
T3 sequence (P08588 whole entry): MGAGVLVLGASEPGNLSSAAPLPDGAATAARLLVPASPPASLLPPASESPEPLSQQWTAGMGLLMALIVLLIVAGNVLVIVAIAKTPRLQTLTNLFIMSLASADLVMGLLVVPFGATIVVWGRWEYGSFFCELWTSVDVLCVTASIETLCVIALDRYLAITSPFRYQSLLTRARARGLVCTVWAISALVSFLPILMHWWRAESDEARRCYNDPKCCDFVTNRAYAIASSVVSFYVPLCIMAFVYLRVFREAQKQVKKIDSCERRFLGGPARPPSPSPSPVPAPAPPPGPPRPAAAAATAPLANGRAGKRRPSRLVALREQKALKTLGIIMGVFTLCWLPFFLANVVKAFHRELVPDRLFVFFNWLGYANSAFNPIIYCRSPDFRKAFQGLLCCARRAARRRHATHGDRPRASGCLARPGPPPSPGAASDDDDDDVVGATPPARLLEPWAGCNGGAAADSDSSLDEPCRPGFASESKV

[8] = Membrane permeability in MDCK cells at 50 uM after 60 mins by LC-MS/MS analysis; type: ADME, cell-based, Canis lupus familiaris; settings: dog, read-out: permeability
[9] = AUC in Sprague-Dawley rat at 5 mg/kg, po by LC-MS/MS analysis; type: ADME, organism-based; settings: in vivo; method in brief: as §1
[10] = Solubility of the compound at pH 6.8 buffer solution after 18 hrs by HPLC analysis; type: physicochemical
[11] = Solubility of the compound at pH 1.2 buffer solution after 18 hrs by HPLC analysis; type: physicochemical
[12] = target: T4, Beta-3 adrenergic receptor (Homo sapiens, UniProt P13945); assay: Agonist activity at recombinant human beta3 adrenergic receptor expressed in CHO cells assessed as accumulation of cyclic AMP after 30 mins; type: cell-based
Target sequence in this assay (P13945 whole entry): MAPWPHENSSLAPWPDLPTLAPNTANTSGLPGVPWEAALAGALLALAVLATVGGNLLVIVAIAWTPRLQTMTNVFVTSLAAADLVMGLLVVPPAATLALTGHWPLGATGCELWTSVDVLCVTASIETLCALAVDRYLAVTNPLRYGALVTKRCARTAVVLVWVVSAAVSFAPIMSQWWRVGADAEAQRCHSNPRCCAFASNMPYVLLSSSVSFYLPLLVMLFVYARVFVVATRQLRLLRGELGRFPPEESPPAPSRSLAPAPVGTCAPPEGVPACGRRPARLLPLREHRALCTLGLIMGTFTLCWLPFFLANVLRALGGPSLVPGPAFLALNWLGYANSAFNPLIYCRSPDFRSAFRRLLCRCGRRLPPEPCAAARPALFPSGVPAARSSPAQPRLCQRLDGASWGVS

[13] = target: T3, Beta-1 adrenergic receptor; assay: Agonist activity at recombinant human beta1 adrenergic receptor expressed in CHO cells assessed as accumulation of cyclic AMP after 30 mins; type: cell-based
[14] = target: T4, Beta-3 adrenergic receptor; assay: Intrinsic activity at recombinant human beta3 adrenergic receptor expressed in CHO cells assessed as accumulation of cyclic AMP after 30 mins relative to isoproterenol; type: cell-based
Target sequence in this assay (P13945 whole entry, looked up): as the sequence (P13945 whole entry) above

[15] = target: T1, Alpha-1A adrenergic receptor; assay: Agonist activity at recombinant human alpha1A adrenergic receptor expressed in HEK293 cells assessed as intercellular Ca mobilization by Fura-2AM dye-based fluorescence assay; type: cell-based
[16] = target: T2, Beta-2 adrenergic receptor; assay: Agonist activity at recombinant human beta2 adrenergic receptor expressed in CHO cells assessed as accumulation of cyclic AMP after 30 mins; type: cell-based
[17] = target: Adrenoceptor beta 3 (Callithrix jacchus) (UniProt F6XZF4); assay: Agonist activity at beta3 adrenergic receptor in marmoset urinary bladder smooth muscle strips assessed as induction of KCl-precontracted muscle relaxation treated every 20 mins
Adrenoceptor beta 3 (Callithrix jacchus), sequence (F6XZF4 as listed by the source): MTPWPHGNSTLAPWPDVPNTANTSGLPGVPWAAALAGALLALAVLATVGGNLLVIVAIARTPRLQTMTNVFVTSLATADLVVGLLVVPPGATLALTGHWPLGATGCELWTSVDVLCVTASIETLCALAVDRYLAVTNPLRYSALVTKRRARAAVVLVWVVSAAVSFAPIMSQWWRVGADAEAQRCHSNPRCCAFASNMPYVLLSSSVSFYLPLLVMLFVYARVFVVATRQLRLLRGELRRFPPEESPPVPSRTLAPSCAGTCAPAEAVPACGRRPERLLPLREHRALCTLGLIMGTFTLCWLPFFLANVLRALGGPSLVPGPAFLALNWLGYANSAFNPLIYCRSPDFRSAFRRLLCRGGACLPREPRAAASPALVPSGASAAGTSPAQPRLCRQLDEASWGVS

Rattus norvegicus [18] = assay: Cardiotoxicity in Sprague-Dawley rat assessed as increase in mean blood pressure at 3 mg/kg, iv after 30 mins (reference value: 1 +/- 0.5%); type: toxicity, organism-based; settings: in vivo, 0.5 h
CYP2D6 = CYP2D6 (Homo sapiens, UniProt P10635); assay: Inhibition of CYP2D6 (unknown origin) at 10 uM relative to control; type: ADME
CYP2D6, sequence (P10635 whole entry): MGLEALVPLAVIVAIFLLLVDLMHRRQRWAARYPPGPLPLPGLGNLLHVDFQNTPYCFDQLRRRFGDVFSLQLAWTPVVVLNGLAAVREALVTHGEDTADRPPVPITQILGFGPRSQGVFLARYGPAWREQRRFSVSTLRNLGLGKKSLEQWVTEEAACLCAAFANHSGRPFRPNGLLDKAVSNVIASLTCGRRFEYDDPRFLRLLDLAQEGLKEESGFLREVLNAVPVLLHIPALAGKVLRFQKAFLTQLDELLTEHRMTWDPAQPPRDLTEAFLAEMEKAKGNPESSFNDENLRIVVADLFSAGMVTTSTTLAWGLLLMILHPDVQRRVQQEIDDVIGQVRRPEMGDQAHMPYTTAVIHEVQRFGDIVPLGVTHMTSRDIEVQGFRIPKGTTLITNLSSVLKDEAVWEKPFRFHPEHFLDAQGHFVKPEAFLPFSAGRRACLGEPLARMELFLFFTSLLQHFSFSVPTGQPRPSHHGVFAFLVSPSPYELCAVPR

Rattus norvegicus [19] = assay: Cardiotoxicity in Sprague-Dawley rat assessed as decrease in mean blood pressure at 3 mg/kg, iv after 30 mins (reference value: 5.4 +/- 1.9%); type: toxicity, organism-based; design: scale not given: the % may be the effect or the level left; settings: in vivo, 0.5 h
Rattus norvegicus [20] = assay: Cardiotoxicity in Sprague-Dawley rat assessed as increase in heart beat rate at 3 mg/kg, iv after 30 mins (reference value: 1.8 +/- 0.9%); type: toxicity, organism-based; settings: in vivo, 0.5 h

Row | SMILES | Emax [1] [%] | Ratio EC50 (Homo sapiens) | CLint scaled at 0.5 µM [2] [mL/min/kg] | CLint scaled at 1 µM [3] [mL/min/kg] | EC50 [12] [nM] | Intrinsic activity [14] [%] | EC50 [15] [nM] | further results
1 | Cc1n[nH]c2cc(OCCNC[C@H](O)c3cccc(NS(=O)(=O)c4ccccc4)c3)ccc12 | 0 | > 2560 |  | 464 | 3.9 | 85 | > 10000 | Emax at 0.5 h [6]: 0%; EC50 [13]: > 10000 nM; Intrinsic activity [7]: 10%; Papp at 1 h, 50 µM [8]: 5.1 ×10⁻⁶ cm/s; solubility at 18 h [10]: 229 µM (≈ 107 µg/mL); solubility at 18 h [11]: 300 µM (≈ 140 µg/mL); EC50 [16]: > 10000 nM
2 | CC(C)NCC(O)c1ccc(O)c(O)c1 (configuration not stated) |  |  |  |  |  |  |  | Activity [17]: Active
3 | Cc1n[nH]c2cc(OCCNC[C@H](O)c3cccc(NS(=O)(=O)C4CCCC4)c3)ccc12 | 0 | > 32 |  |  | 309 | 58 | > 10000 | 
4 | Cc1n[nH]c2cc(OCCNC[C@H](O)c3cccc(NS(=O)(=O)C4CC4)c3)ccc12 | 26 | 29 |  |  | 43 | 72 | 1250 | 
5 | CS(=O)(=O)Nc1cccc([C@@H](O)CNCCOc2ccc3c(C4CCC4)n[nH]c3c2)c1 | 4 | > 151 | 641 | 463 |  |  |  | 
6 | Nc1nc(CC(=O)Nc2ccc(CCNC[C@H](O)c3ccccc3)cc2)cs1 [MIRABEGRON] |  |  |  |  |  |  |  | Activity (Rattus norvegicus [18]): 3.5%; inhibition at 10 µM (CYP2D6): 87%; Activity (Rattus norvegicus [19]): 38.3%; Activity (Rattus norvegicus [20]): 10%
7 | CCCS(=O)(=O)Nc1cccc([C@@H](O)CNCCOc2ccc3c(C)n[nH]c3c2)c1 | 84 | 25 |  |  | 6.5 | 79 | 163 | 

Continued, in another order:

Row | Emax [1] [%] | Ratio EC50 (Homo sapiens) | CLint scaled at 0.5 µM [2] [mL/min/kg] | CLint scaled at 1 µM [3] [mL/min/kg] | EC50 [12] [nM] | Intrinsic activity [14] [%] | EC50 [15] [nM] | SMILES | further results
8 | 31 | 61 | 113 | 42 |  |  |  | CCc1n[nH]c2cc(OCCNC[C@H](O)c3cccc(NS(C)(=O)=O)c3)ccc12 | 
9 | 9.1 | > 769 | 211 | 193 |  |  |  | CC(C)c1n[nH]c2cc(OCCNC[C@H](O)c3cccc(NS(C)(=O)=O)c3)ccc12 | Cmax [4]: 45.2 ng/mL; half-life [5]: 1.62 h; Emax at 0.5 h [6]: 5.6%; Intrinsic activity [7]: 11.9%; Papp at 1 h, 50 µM [8]: 4.1 ×10⁻⁶ cm/s; AUC [9]: 200 ng·h/mL; solubility at 18 h [10]: 267 µM (≈ 115 µg/mL); solubility at 18 h [11]: 295 µM (≈ 128 µg/mL)
10 | 71 | 10 | 103 | < 10 |  |  |  | Cc1n[nH]c2cc(OCCNC[C@H](O)c3cccc(NS(C)(=O)=O)c3)ccc12 | Cmax [4]: 107 ng/mL; Papp at 1 h, 50 µM [8]: 2.4 ×10⁻⁶ cm/s; AUC [9]: 542 ng·h/mL; solubility at 18 h [10]: 273 µM (≈ 110 µg/mL); solubility at 18 h [11]: 285 µM (≈ 115 µg/mL)
11 | 27 | 25 |  |  | 70 | 90 | 1760 | Cc1n[nH]c2cc(OCCNC[C@H](O)c3cccc(NS(=O)(=O)C(C)C)c3)ccc12 | 
